From ChEMBL document CHEMBL4261513, “Dichloro-naphthoquinone as a non-classical inhibitor of the mycobacterial carbonic anhydrase Rv3588c” (Medchemcomm, 2017) come the findings set out here.

Experiment [1] deals with T1, Beta-carbonic anhydrase 1 (Mycobacterium tuberculosis) (UniProt P9WPJ7).
T1 sequence (whole entry): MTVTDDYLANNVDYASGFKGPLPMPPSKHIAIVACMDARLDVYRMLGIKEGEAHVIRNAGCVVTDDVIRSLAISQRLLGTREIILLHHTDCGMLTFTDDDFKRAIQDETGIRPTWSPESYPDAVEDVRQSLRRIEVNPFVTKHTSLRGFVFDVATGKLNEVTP
In words: Inhibition of recombinant Mycobacterium tuberculosis Rv1284 expressed in Escherichia coli BL21-Al cells assessed as enzyme residual activity at 25 uM measured for 10 secs by m-cresol purple staining based stopped-flow CO2 hydration assay relative to control. Summed up: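 Untagged Rv1284, purified by QA52 anion exchange at pH 8.0 and SP-Sepharose cation exchange at pH 4.5, and dialysed into 100 mM NaCl, 20 mM HEPES pH 7.5. Stopped-flow CO2 hydration with m-cresol purple read-out. Sample buffer was 100 mM Na2SO4, 25 mM TAPS pH 8.5, 5 μM enzyme plus compound, mixed 1:1 with CO2-saturated water. Initial rates from the first 10 s, at least five traces.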

In experiment [2] the target is T1, Beta-carbonic anhydrase 1 (Mycobacterium tuberculosis). In words: Binding affinity to recombinant Mycobacterium tuberculosis Rv1284 expressed in Escherichia coli BL21-Al cells assessed as change in melting temperature by SYPRO Orange dye based differential scanning fluorimetric method. For orientation: In DSF a fluorescence change marks the thermal transition of the protein.

In experiment [3] the target is T2, Carbonic anhydrase 2 (Mycobacterium tuberculosis) (UniProt P9WPJ9).
T2 sequence (whole entry): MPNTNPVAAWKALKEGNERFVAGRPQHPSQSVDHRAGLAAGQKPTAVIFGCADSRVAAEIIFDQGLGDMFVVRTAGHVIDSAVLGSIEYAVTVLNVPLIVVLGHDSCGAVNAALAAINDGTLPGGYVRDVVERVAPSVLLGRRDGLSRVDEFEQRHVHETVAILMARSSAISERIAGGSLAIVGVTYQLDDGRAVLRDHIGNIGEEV
Briefly: Inhibition of recombinant Mycobacterium tuberculosis N-terminal Hi-tagged Rv3588c expressed in Escherichia coli BL21-Al cells assessed as enzyme residual activity at 25 uM measured for 10 secs by m-cresol purple staining based stopped-flow CO2 hydration assay relative to control. The procedure, abridged:
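Rv3588c with an N-terminal His tag, purified by QA52 anion exchange and then Ni-NTA at pH 8.0, and dialysed into 100 mM NaCl, 20 mM HEPES pH 7.5. Stopped-flow CO2 hydration followed by m-cresol purple absorbance. Sample buffer was 100 mM Na2SO4, 25 mM TAPS pH 8.5, 5 μM protein plus compound, mixed 1:1 with CO2-saturated water. Initial rates over the first 10 s, at least five traces each.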

In experiment [4] the target is Carbonic anhydrase 2 (Homo sapiens) (UniProt P00918). In words: Inhibition of recombinant human carbonic anhydrase 2 expressed in Escherichia coli BL21 (DE3) assessed as enzyme residual activity at 25 uM measured for 10 secs by m-cresol purple staining based stopped-flow CO2 hydration assay relative to control. The procedure, abridged: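 Codon-optimised synthetic human CA II gene expressed in bacteria. Activity measured by stopped-flow CO2 hydration, monitoring m-cresol purple absorbance. Sample buffer was 100 mM Na2SO4, 25 mM TAPS pH 8.5, 5 μM protein with compound, mixed 1:1 with CO2-saturated water. Initial rates over the first 10 s, from at least five traces per compound.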

Experiment [5] concerns the target T2, Carbonic anhydrase 2 (Mycobacterium tuberculosis). Briefly: (§1) Inhibition of recombinant Mycobacterium tuberculosis N-terminal Hi-tagged Rv3588c expressed in Escherichia coli BL21-Al cells measured for 10 secs by m-cresol purple staining based stopped-flow CO2 hydration assay. Summed up: (§2)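 His-tagged Rv3588c in stopped-flow CO2 hydration with m-cresol purple read-out, in 100 mM Na2SO4, 25 mM TAPS pH 8.5 against CO2-saturated water. Five compound concentrations, starting from […]. Initial rates taken over the first 10 s. Dose-response data fitted to a curve.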

For experiment [6], the target named is T3, Carbonic anhydrase 2 (Mycobacterium tuberculosis, UniProt P9WPJ9).
T3 sequence (P9WPJ9 whole entry): T2 sequence (whole entry)
The experiment is described as §1. Summed up:
as §2

Broadly, the IC50 is the concentration needed to halve the response being measured.

Consider `O=C1C(O)=C([C@H]2CC[C@H](c3ccc(Cl)cc3)CC2)C(=O)c2ccccc21`, for which the figures for the Activity in experiment [1] and in experiment [3] were 83.1% and 80.7%, respectively. The deltaTm in experiment [2] was -0.5 K.
On the same counts, the results for `Clc1cc2ccccc2cc1Cl` are 80.3%, 82.8% and 1.3 K.
As to `CC(C)CCNC1=C(Cl)C(=O)c2ccccc2C1=O`, the Activity in experiment [1] and in experiment [3] was 103% throughout. In addition, in experiment [2], the deltaTm was -1.5 K.
In the case of `O=C1C=C(Br)C(=O)c2ccccc21`, the Activity in experiment [1] stood at 72.2%; in experiment [4], 109%; in experiment [3], 68.1%. The deltaTm in experiment [2] is -10.1 K.
Consider `COC1=CC(=O)c2ccccc2C1=O` [2-Methoxy-1,4-naphthoquinone], for which the Activity in experiment [1] came out at 62.3%; in experiment [4], 104%; in experiment [3], 84.5%. Besides, the Imax in experiment [5] amounted to 40%. The IC50 in experiment [6] stood at 2300 nM. Moreover, the deltaTm in experiment [2] is -0.5 K.
On to `COC1=CC(=O)C=C(CO)C1=O`, for which the Activity in experiment [1] came to 101%; in experiment [3], 104%. Moreover, the deltaTm in experiment [2] amounted to 0.1 K.
Regarding `O=C1C2=C(C(=O)c3ccccc31)S(=O)(=O)C=CN2`, the results for the Activity in experiment [1] and in experiment [3] were 74.6% and 78.3%, respectively. In addition, the deltaTm in experiment [2] was -1.1 K.
In the same order, the values of `O=C1C=CC(=O)c2ccccc21` are 76.6%, 94.8% and -8.8 K.
On the same counts, the results for `O=C1C(Cl)=C(NCc2ccccc2)C(=O)c2ccccc21` are 96.5%, 99.1% and -2.5 K.
On the same counts, the results for `COCCNC1=C(Cl)C(=O)c2ccccc2C1=O` are 67.2%, 98.8% and -1.5 K.
For `CN(C)CCCNC1=C(Cl)C(=O)c2ccccc2C1=O`, the values for the Activity in experiment [1] and in experiment [3] were 79.4% and 110%, respectively. Further, in experiment [2], the deltaTm was -0.9 K.
In the same order, the values of `CCN(CC)CCCNC1=C(Cl)C(=O)c2ccccc2C1=O` are 68.5%, 93.8% and -0.6 K.
Take `O=C1C(Cl)=C(Cl)C(=O)c2ccccc21` [Dichlon]: the results for the Activity in experiment [1], in experiment [4] and in experiment [3] were 81.5%, 96.8% and 16.1%, respectively. Moreover, the Imax in experiment [5] was determined as 84%. Further, the IC50 in experiment [6] worked out at 1200 nM. Further, the deltaTm in experiment [2] was -10.2 K.
Consider `O=C1C(Cl)=C(NCCc2ccccc2)C(=O)c2ccccc21`, for which the Activity worked out at 110% in experiment [1] and 93.2% in experiment [3]. For the same compound, in experiment [2], the deltaTm is -0.7 K.
On the same counts, the results for `O=C1C2=C(C(=O)c3ccccc31)S(=O)(=O)CCN2` are 79.5%, 80.6% and -0.4 K.
